Data reported in ChEMBL document CHEMBL1122553, “Tetrahydropyrrolo[1,2-a]quinoxalines and tetrahydropyrrolo[1,2-a]pyrido[3,2-a]pyrazines: vascular smooth muscle relaxants and antihypertensive agents” (1984).

What was measured:
Rattus norvegicus = experiment: Antihypertensive activity expressed as maximal change in systolic blood pressure (SBP) from pretreatment levels at either 1.5 or 4 hr after dosing; assay type: functional, Artery
Outline: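 Male spontaneously hypertensive rats (Okamoto-Aoki, ~300-400 g), fasted at least 16 h, given a single oral 50 mg/kg dose by stomach tube; groups of four, with vehicle-only controls. Systolic pressure taken indirectly by tail plethysmography after 10 min warming at 38 °C, before dosing and at 1.5 and 4 h after. Reported as X ± SE.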

Oryctolagus cuniculus = species: Oryctolagus cuniculus; experiment: The vascular smooth muscle relaxant activity was expressed as percent relaxation of the developed isometric tension in potassium depolarized rabbit aortic smooth muscle; assay type: functional, Aorta
Outline: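 Transverse thoracic aorta strips from female New Zealand albino rabbits in Krebs solution (95% O2/5% CO2, 37 °C), held at 4 g isometric tension and equilibrated 90 min. Strips were primed with high-K+ (100 mM) solution plus 2.5 mM CaCl2, rinsed, then recontracted. After 20 min of sustained contraction, drug was added at 10⁻⁵ M final. Tension 20 min later was compared with pre-drug tension and given as % relaxation.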

Row | Compound | Max SBP (Rattus norvegicus) | Vascular relaxation (Oryctolagus cuniculus)
1 | COc1cccc(OC)c1CN1CC2CCCN2c2ccccc21 (centres undefined) | -5 mmHg | 13%
2 | COc1cccc(OC)c1CN1C(=O)C2CCCN2c2ccccc21 (centres undefined) | -19 mmHg | 30%
3 | COc1cccc(OC)c1CN1CC2CCCN2c2ncccc21 (centres undefined) | -6 mmHg | 54%
4 | c1ccc2c(c1)NCC1CCCN21 (centres undefined) | -17 mmHg | 0%
5 | O=C1C2CCCN2c2ccccc2N1Cc1ccccc1 (centres undefined) | -4 mmHg | 
6 | O=C1C2CCCN2c2ncccc2N1Cc1ccccc1 (centres undefined) | -39 mmHg | 0%
7 | CN(C)CCN1C(=O)C2CCCN2c2ncccc21 (centres undefined) | -22 mmHg | 0%
8 | COc1cccc(OC)c1C(=O)N1CC2CCCN2c2ccccc21 (centres undefined) | -13 mmHg | 6%
9 | O=C1Nc2ccccc2N2CCCC12 (centres undefined) | -26 mmHg | 0%
10 | O=C1C2CCCN2c2ncccc2N1Cc1ccncc1 (centres undefined) | -38 mmHg | 0%
11 | COc1cccc(OC)c1CN1C(=O)C2CCCN2c2ncccc21 (centres undefined) | -18 mmHg | 5%
12 | O=C1C2CCCN2c2ccccc2N1Cc1ccncc1 (centres undefined) | -2 mmHg | 
13 | COC(=O)C1=C(C)NC(C)=C(C(=O)OC)C1c1ccccc1[N+](=O)[O-] [NIFEDIPINE] | -68 mmHg | 75%
